# Assay results from ChEMBL document CHEMBL4325893, “Synthesis and antibacterial profiles of targeted triclosan derivatives” (2019).
# How the values were obtained:
# Staphylococcus aureus [1] = assay: Antibacterial activity against Staphylococcus aureus NCTC 13758 after 18 hrs; format: functional; details: NCTC 13758, 18 h
# Method in brief: (§1)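 Broth microdilution in Nutrient Broth No. 2; stocks in ethanol diluted to 0.01–128 µg/ml (triclosan) or 0.25–256 µg/ml (glycosides). Overnight 37 °C NB2 cultures diluted 1 in 10^4 in saline and added to the dilutions. Incubation at 37 °C with agitation, OD read every 15 min; MIC is the lowest concentration preventing any OD rise after 18 h.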
# Streptococcus pneumoniae = assay: Antibacterial activity against Streptococcus pneumoniae ATCC 49619 after 18 hrs; format: functional; details: ATCC 49619, 18 h
# Method in brief: (§2)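 Broth microdilution in Nutrient Broth No. 2. Ethanol stocks were diluted in broth to 0.01–128 µg/ml for triclosan and 0.25–256 µg/ml for glycosides. Overnight 37°C NB2 cultures were diluted 1 in 10^4 in saline and added to the wells. Plates were incubated at 37°C with OD read every 15 min after agitation. MIC was the lowest concentration giving no OD increase at 18 h.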
# [2] = tested on: Staphylococcus epidermidis; assay: Antibacterial activity against Staphylococcus epidermidis ATCC 12228 after 18 hrs; format: functional; details: ATCC 12228, 18 h; method in brief: as §1
# Hafnia alvei = assay: Antibacterial activity against Hafnia alvei 13337 after 18 hrs; format: functional; details: Hafnia alvei, 13337, 18 h; method in brief: as §1
# Escherichia coli [3] = assay: Antibacterial activity against Escherichia coli OCC 122 after 18 hrs; format: functional; details: OCC 122, 18 h; method in brief: as §1
# Enterococcus faecalis [4] = assay: Antibacterial activity against Enterococcus faecalis ATCC 29212 after 18 hrs; format: functional; details: ATCC 29212, 18 h; method in brief: as §1
# Staphylococcus aureus [5] = assay: Antibacterial activity against Staphylococcus aureus OCC 106 after 18 hrs; format: functional; details: OCC 106, 18 h; method in brief: as §1
# [6] = Antibacterial activity against Salmonella enterica subspecies enterica serotype Pullorum OCC 273 after 18 hrs; format: functional, Salmonella enterica subsp. enterica serovar Pullorum; details: OCC 273, 18 h; method in brief: as §1
# [7] = Antibacterial activity against Salmonella enterica subspecies enterica serotype Virchow NCTC 5742 after 18 hrs; format: functional, Salmonella enterica subsp. enterica serovar Virchow; details: NCTC 5742, 18 h; method in brief: as §1
# [8] = tested on: Staphylococcus haemolyticus; assay: Antibacterial activity against Staphylococcus haemolyticus OCC 2223 after 18 hrs; format: functional; details: OCC 2223, 18 h; method in brief: as §2
# Bacillus subtilis = assay: Antibacterial activity against Bacillus subtilis NCTC 10073 after 18 hrs; format: functional; details: NCTC 10073, 18 h; method in brief: as §1
# Staphylococcus aureus [9] = assay: Antibacterial activity against Staphylococcus aureus ATCC 29213 after 18 hrs; format: functional; details: ATCC 29213, 18 h; method in brief: as §1
# Streptococcus pyogenes = assay: Antibacterial activity against Streptococcus pyogenes ATCC 19615 after 18 hrs; format: functional; details: ATCC 19615, 18 h; method in brief: as §2
# Bacillus cereus = assay: Antibacterial activity against Bacillus cereus ATCC 14579 after 18 hrs; format: functional; details: ATCC 14579, 18 h; method in brief: as §1
# Escherichia coli [10] = assay: Antibacterial activity against Escherichia coli ATCC 8739 after 18 hrs; format: functional; details: ATCC 8739, 18 h; method in brief: as §1
# Enterococcus faecalis [11] = assay: Antibacterial activity against Enterococcus faecalis ATCC 33186 after 18 hrs; format: functional; details: ATCC 33186, 18 h; method in brief: as §1
# Staphylococcus aureus [12] = assay: Antibacterial activity against Staphylococcus aureus OCC 104 after 18 hrs; format: functional; details: OCC 104, 18 h; method in brief: as §1
# [13] = tested on: Staphylococcus saprophyticus; assay: Antibacterial activity against Staphylococcus saprophyticus ATCC 15305 after 18 hrs; format: functional; details: ATCC 15305, 18 h; method in brief: as §2
# Staphylococcus aureus [14] = assay: Antibacterial activity against Staphylococcus aureus ATCC 6538P after 18 hrs; format: functional; method in brief: as §1
# Aeromonas hydrophila = assay: Antibacterial activity against Aeromonas hydrophila OCC 778 after 18 hrs; format: functional; details: OCC 778, 18 h; method in brief: as §1
# Proteus mirabilis = assay: Antibacterial activity against Proteus mirabilis ATCC 12453 after 18 hrs; format: functional; details: ATCC 12453, 18 h; method in brief: as §1
# [15] = tested on: Staphylococcus epidermidis; assay: Antibacterial activity against Staphylococcus epidermidis ATCC 14990 after 18 hrs; format: functional; details: ATCC 14990, 18 h; method in brief: as §1
# Klebsiella pneumoniae [16] = assay: Antibacterial activity against Klebsiella pneumoniae ATCC 10031 after 18 hrs; format: functional; details: ATCC 10031, 18 h; method in brief: as §1
# [17] = Antibacterial activity against Salmonella enterica subspecies enterica serotype Dublin OCC 627 after 18 hrs; format: functional, Salmonella enterica subsp. enterica serovar Dublin; details: OCC 627, 18 h; method in brief: as §1
# Citrobacter freundii = assay: Antibacterial activity against Citrobacter freundii 8090 after 18 hrs; format: functional; details: Citrobacter freundii, 8090, 18 h; method in brief: as §1
# Klebsiella aerogenes = assay: Antibacterial activity against Enterobacter aerogenes ATCC 13048 after 18 hrs; format: functional; details: ATCC 13048, 18 h; method in brief: as §1
# Klebsiella pneumoniae [18] = assay: Antibacterial activity against Klebsiella pneumoniae ATCC 13883 after 18 hrs; format: functional; details: ATCC 13883, 18 h; method in brief: as §1
# Streptococcus viridans = assay: Antibacterial activity against Streptococcus viridans OCC 234 after 18 hrs; format: functional; details: OCC 234, 18 h; method in brief: as §2
# Staphylococcus aureus [19] = assay: Antibacterial activity against Staphylococcus aureus ATCC 9144 after 18 hrs; format: functional; details: ATCC 9144, 18 h; method in brief: as §1
smiles,measurement,setting,value
O[C@@H]1[C@@H](Oc2cc(Cl)ccc2Oc2ccc(Cl)cc2Cl)OC[C@@H](O)[C@H]1O,MIC,Staphylococcus aureus [1],0.5 µg/mL
same,MIC,Streptococcus pneumoniae,64 µg/mL
same,MIC,[2],0.5 µg/mL
same,MIC,Hafnia alvei,0.5 µg/mL
same,MIC,Escherichia coli [3],0.5 to 4 µg/mL
same,MIC,Enterococcus faecalis [4],128 µg/mL
same,MIC,Staphylococcus aureus [5],0.5 µg/mL
same,MIC,[6],2 to 8 µg/mL
same,MIC,[7],2 to 8 µg/mL
same,MIC,[8],0.5 µg/mL
same,MIC,Bacillus subtilis,32 µg/mL
same,MIC,Staphylococcus aureus [9],0.5 µg/mL
same,MIC,Streptococcus pyogenes,16 µg/mL
same,MIC,Bacillus cereus,128 µg/mL
same,MIC,Escherichia coli [10],0.5 to 4 µg/mL
same,MIC,Enterococcus faecalis [11],128 µg/mL
same,MIC,Staphylococcus aureus [12],0.5 µg/mL
same,MIC,[13],8 µg/mL
same,MIC,Staphylococcus aureus [14],0.5 µg/mL
same,MIC,Aeromonas hydrophila,128 µg/mL
same,MIC,Proteus mirabilis,4 µg/mL
same,MIC,[15],0.5 µg/mL
same,MIC,Klebsiella pneumoniae [16],0.5 µg/mL
same,MIC,[17],2 to 8 µg/mL
same,MIC,Citrobacter freundii,8 µg/mL
same,MIC,Klebsiella aerogenes,8 µg/mL
same,MIC,Klebsiella pneumoniae [18],0.5 µg/mL
same,MIC,Streptococcus viridans,128 µg/mL
same,MIC,Staphylococcus aureus [19],0.5 µg/mL
